In ChEMBL document CHEMBL4393709, “Structure-guided optimization of 4,6-substituted-1,3,5-triazin-2(1H)-ones as catalytic inhibitors of human DNA topoisomerase IIα” (Eur J Med Chem, 2019):
The source made the active and inactive calls. The calls are words filed in the database; no cut-off is given here.

How the values were obtained:
HepG2 [1] = assay: Cytotoxicity against human HepG2 cells assessed as reduction in cell viability at 200 uM after 24 hrs by MTS assay; type: functional, cell-based
In short: (§1)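 Single-concentration screen: exponentially growing HepG2 or MCF-7 cells were exposed to compounds for 24 h, and viability was read by MTS relative to control. DMSO (0.5%) was the solvent control; etoposide was the positive control.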

MCF7 = assay: Cytotoxicity against human MCF7 cells assessed as reduction in cell viability at 200 uM after 24 hrs by MTS assay; type: functional, cell-based; in short: as §1
[2] = target: DNA topoisomerase 2-beta (Homo sapiens) (UniProt Q02880); assay: (§2) Inhibition of human topoisomerase-2beta mediated decatenation at […] using kinetoplast DNA as substrate after 30 mins in presence of ATP by ethidium bromide staining-based gel electrophoresis method relative to control; design: scale not given: the % may be the effect or the level left
Chain of DNA topoisomerase 2-beta (Homo sapiens) (Q02880 whole entry): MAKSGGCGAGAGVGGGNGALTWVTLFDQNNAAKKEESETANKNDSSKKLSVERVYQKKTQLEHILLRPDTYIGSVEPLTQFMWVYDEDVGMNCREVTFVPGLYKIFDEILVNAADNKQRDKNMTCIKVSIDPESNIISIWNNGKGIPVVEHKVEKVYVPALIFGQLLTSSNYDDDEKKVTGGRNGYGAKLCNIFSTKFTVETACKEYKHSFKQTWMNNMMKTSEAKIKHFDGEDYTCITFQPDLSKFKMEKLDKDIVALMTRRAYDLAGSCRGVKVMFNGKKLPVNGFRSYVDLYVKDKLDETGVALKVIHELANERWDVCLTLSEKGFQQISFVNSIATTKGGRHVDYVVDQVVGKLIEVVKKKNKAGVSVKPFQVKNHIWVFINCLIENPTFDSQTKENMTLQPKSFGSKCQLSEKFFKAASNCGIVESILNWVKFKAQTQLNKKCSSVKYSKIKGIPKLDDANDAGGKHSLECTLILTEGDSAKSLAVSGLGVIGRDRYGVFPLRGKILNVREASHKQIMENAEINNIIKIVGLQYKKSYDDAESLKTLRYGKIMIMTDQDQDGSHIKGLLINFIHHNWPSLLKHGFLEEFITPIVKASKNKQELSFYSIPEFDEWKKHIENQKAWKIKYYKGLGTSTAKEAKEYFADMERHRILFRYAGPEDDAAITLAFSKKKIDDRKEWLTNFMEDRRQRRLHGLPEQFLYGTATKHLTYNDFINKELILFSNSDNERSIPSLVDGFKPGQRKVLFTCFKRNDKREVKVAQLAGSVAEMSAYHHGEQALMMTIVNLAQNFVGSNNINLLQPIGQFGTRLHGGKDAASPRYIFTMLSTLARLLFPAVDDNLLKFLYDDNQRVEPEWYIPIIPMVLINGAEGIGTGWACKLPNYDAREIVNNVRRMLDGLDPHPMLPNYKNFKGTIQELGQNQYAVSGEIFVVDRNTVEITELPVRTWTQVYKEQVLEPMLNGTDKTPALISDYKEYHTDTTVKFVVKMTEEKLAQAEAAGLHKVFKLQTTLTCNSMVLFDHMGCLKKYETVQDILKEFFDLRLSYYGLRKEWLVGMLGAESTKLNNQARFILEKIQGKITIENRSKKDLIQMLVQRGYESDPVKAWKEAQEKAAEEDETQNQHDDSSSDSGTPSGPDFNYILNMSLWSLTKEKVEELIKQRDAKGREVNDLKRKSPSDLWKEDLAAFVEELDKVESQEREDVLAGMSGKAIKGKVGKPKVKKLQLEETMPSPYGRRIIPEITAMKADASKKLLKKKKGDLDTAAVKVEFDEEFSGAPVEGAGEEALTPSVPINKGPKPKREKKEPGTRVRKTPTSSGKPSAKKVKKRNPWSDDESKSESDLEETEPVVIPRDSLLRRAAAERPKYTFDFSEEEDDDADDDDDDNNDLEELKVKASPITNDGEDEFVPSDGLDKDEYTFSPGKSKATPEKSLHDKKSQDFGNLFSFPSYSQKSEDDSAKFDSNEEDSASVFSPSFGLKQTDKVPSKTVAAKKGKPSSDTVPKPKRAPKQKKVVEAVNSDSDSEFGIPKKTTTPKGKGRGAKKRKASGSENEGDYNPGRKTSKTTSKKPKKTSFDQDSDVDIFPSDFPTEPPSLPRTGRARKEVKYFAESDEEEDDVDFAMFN

[3] = target: DNA topoisomerase 2-beta (Homo sapiens) (UniProt Q02880); assay: as §2; design: scale not given: the % may be the effect or the level left; remark: listed apart in the source
[4] = target: DNA topoisomerase 2-beta (Homo sapiens) (UniProt Q02880); assay: Inhibition of human topoisomerase-2beta mediated decatenation at 125 uM using kinetoplast DNA as substrate after 30 mins in presence of ATP by ethidium bromide staining-based gel electrophoresis method relative to control; design: scale not given: the % may be the effect or the level left
In short: (§3)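 One U of human topo IIα or IIβ with 200 ng kDNA, 30 min at 37 °C in 50 mM Tris-HCl pH 7.5, 125 mM NaCl, 10 mM MgCl2, 5 mM DTT, 0.5 mM EDTA, 0.1 mg/ml BSA, 1 mM ATP. Compounds (3.9–500 µM, 1% DMSO final) were added before the enzyme. Reactions were stopped with chloroform/isoamyl alcohol, run on a 1% TAE gel and stained with EtBr; inhibition came from band densitometry, in duplicate.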

[5] = target: DNA topoisomerase 2-beta (Homo sapiens) (UniProt Q02880); assay: Inhibition of human topoisomerase-2beta mediated decatenation at 500 uM using kinetoplast DNA as substrate after 30 mins in presence of ATP by ethidium bromide staining-based gel electrophoresis method relative to control; design: scale not given: the % may be the effect or the level left; in short: as §3
[6] = target: T1, DNA topoisomerase 2-alpha (Homo sapiens, UniProt P11388); assay: Inhibition of human topoisomerase 2alpha using supercoiled pNO1 plasmid as substrate after 30 mins by HTS assay
T1 sequence (P11388 whole entry): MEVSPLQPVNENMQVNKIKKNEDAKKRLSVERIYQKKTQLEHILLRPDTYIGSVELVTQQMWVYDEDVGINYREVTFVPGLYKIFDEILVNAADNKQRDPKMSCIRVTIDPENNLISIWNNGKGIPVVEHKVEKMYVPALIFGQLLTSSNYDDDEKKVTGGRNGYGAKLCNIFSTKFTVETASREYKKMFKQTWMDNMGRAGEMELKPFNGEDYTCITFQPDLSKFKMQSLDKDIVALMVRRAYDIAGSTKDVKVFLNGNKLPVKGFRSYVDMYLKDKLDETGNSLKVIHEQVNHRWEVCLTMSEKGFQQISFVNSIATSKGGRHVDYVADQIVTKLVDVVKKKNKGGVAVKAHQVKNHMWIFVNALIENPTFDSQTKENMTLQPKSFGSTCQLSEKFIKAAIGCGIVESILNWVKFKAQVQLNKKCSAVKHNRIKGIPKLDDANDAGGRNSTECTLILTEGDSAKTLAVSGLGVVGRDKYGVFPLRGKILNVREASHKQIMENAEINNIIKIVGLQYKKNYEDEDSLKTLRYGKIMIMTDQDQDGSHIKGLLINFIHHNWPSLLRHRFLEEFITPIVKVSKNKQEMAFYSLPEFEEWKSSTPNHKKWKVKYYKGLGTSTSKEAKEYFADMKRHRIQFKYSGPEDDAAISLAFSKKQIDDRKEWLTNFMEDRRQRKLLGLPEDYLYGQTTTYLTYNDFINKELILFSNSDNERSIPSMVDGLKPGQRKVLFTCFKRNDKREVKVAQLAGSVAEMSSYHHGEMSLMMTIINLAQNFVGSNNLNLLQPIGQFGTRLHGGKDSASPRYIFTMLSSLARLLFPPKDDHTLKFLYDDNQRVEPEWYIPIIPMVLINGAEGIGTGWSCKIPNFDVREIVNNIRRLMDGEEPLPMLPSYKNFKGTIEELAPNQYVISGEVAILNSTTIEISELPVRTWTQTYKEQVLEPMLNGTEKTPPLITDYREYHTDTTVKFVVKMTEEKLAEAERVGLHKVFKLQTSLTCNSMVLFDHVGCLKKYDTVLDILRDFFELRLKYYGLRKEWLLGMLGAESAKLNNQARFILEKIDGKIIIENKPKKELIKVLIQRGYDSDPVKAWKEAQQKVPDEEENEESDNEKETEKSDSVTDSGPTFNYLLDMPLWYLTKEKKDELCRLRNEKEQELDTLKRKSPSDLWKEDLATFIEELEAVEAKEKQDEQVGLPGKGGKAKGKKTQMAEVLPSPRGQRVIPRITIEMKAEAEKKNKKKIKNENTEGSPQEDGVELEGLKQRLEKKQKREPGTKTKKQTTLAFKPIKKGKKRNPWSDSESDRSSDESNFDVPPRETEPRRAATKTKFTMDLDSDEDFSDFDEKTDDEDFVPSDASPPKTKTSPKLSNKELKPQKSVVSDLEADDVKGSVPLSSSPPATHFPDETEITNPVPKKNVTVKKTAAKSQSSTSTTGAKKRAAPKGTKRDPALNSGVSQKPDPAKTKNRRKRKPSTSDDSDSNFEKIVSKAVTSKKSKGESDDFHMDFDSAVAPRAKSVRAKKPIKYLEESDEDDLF

[7] = target: T1, DNA topoisomerase 2-alpha; assay: Inhibition of human topoisomerase-2alpha mediated decatenation at 125 uM using kinetoplast DNA as substrate after 30 mins in presence of ATP by ethidium bromide staining-based gel electrophoresis method relative to control; design: scale not given: the % may be the effect or the level left
[8] = target: T1, DNA topoisomerase 2-alpha; assay: Inhibition of human topoisomerase-2alpha mediated decatenation at 500 uM using kinetoplast DNA as substrate after 30 mins in presence of ATP by ethidium bromide staining-based gel electrophoresis method relative to control; design: scale not given: the % may be the effect or the level left
[9] = target: T1, DNA topoisomerase 2-alpha; assay: (§4) Poison activity at human topoisomerase-2alpha assessed as linear DNA formation at […] using supercoiled pBR322 DNA as substrate after 60 mins by ethidium bromide staining based agarose gel electrophoresis method (reference value: […]); conditions: 1 h
[10] = target: T1, DNA topoisomerase 2-alpha; assay: as §4; conditions: 1 h; remark: listed apart in the source
[11] = target: T1, DNA topoisomerase 2-alpha; assay: Poison activity at human topoisomerase-2alpha assessed as linear DNA formation at 125 uM using supercoiled pBR322 DNA as substrate after 60 mins by ethidium bromide staining based agarose gel electrophoresis method (reference value: […]); conditions: 1 h
[12] = target: T1, DNA topoisomerase 2-alpha; assay: Poison activity at human topoisomerase-2alpha assessed as linear DNA formation at 500 uM using supercoiled pBR322 DNA as substrate after 60 mins by ethidium bromide staining based agarose gel electrophoresis method (reference value: […]); conditions: 1 h
[13] = target: T1, DNA topoisomerase 2-alpha; assay: Poison activity at human topoisomerase-2alpha assessed as linear DNA formation at 50 uM using supercoiled pBR322 DNA as substrate after 60 mins by ethidium bromide staining based agarose gel electrophoresis method (reference value: 1.77 %); conditions: 1 h
HepG2 [14] = assay: Cytotoxicity against human HepG2 cells assessed as reduction in cell viability after 24 hrs by MTT assay; type: functional, cell-based; conditions: HepG2, 24 h
[15] = target: T1, DNA topoisomerase 2-alpha; assay: Poison activity at human topoisomerase-2alpha assessed as linear DNA formation using supercoiled pBR322 DNA as substrate after 60 mins by ethidium bromide staining based agarose gel electrophoresis method; conditions: 1 h

Compound	Activity (HepG2 [1])	Activity (MCF7)	also measured
O=c1nc(SCc2ccc(CO)cc2)nc(SCc2ccc(Cl)cc2)[nH]1	inactive	inactive	
O=c1nc(SCc2c(F)cccc2F)nc(SCc2ccccc2F)[nH]1	inactive	inactive	
O=c1nc(SCc2c(F)cccc2F)nc(SCc2cccc(Cl)c2)[nH]1	inactive	inactive	
CC(C(=O)O)c1ccc(CSc2nc(SCc3cccc(Cl)c3)[nH]c(=O)n2)cc1 (centres undefined)	inactive	inactive	
O=c1nc(SCc2cc(F)c(F)cc2F)nc(SCc2ccc(Cl)cc2)[nH]1	inactive	inactive	
NC(=O)c1cccc(CSc2nc(SCc3ccc(Cl)cc3)[nH]c(=O)n2)c1	inactive	inactive	
O=c1nc(SCc2ccc(C(F)(F)F)cc2)nc(SCc2ccccc2F)[nH]1			Activity [2]: 98.2%; Activity [3]: 0%; Activity [4]: 0%; Activity [5]: 0%
O=c1nc(SCc2ccccc2)nc(SCc2cccc(Cl)c2)[nH]1			IC50 [6]: 57.6 µM
O=c1nc(SCc2cccc(O)c2)nc(SCc2cccc(Cl)c2)[nH]1	inactive	inactive	
O=c1nc(SCc2cccc(O)c2)nc(SCc2ccccc2F)[nH]1	inactive	inactive	
O=c1nc(SCc2ccc3nonc3c2)nc(SCc2cccc(Cl)c2)[nH]1	inactive	inactive	
O=C(O)c1cccc(CSc2nc(SCc3cccc(Cl)c3)[nH]c(=O)n2)c1	inactive	inactive	
O=C(O)c1cccc(CSc2nc(SCc3ccc(Cl)cc3)[nH]c(=O)n2)c1	inactive	inactive	
NC(=O)c1cccc(CSc2nc(SCc3ccccc3F)[nH]c(=O)n2)c1	inactive	inactive	
O=c1nc(SCc2ccc(CO)cc2)nc(SCc2cccc(Cl)c2)[nH]1	inactive	inactive	
O=c1nc(SCc2c(F)cccc2F)nc(SCc2ccc(Cl)cc2)[nH]1	inactive	inactive	
O=c1nc(SCc2cccc(O)c2)nc(SCc2ccc(Cl)cc2)[nH]1	inactive	inactive	
O=c1nc(SCc2cc(F)cc(C(F)(F)F)c2)nc(SCc2ccccc2F)[nH]1	inactive	inactive	Activity [2]: 99.4%; Activity [3]: 12.5%; Activity [4]: 0%; Activity [5]: 0%
CC(C(=O)O)c1ccc(CSc2nc(SCc3ccc(Cl)cc3)[nH]c(=O)n2)cc1 (centres undefined)	inactive	inactive	
O=c1nc(SCc2ccc(CO)cc2)nc(SCc2ccccc2F)[nH]1	inactive	inactive	
COc1cc([C@@H]2c3cc4c(cc3[C@@H](O[C@@H]3O[C@@H]5CO[C@@H](C)O[C@H]5[C@H](O)[C@H]3O)[C@H]3COC(=O)[C@H]23)OCO4)cc(OC)c1O [ETOPOSIDE]			Activity [7]: 4.09%; Activity [8]: 2.27%; Activity [2]: 100%; Activity [3]: 93.4%; Activity [4]: 23.9%; Activity [5]: 14.7%; Activity [9]: 13.72%; Activity [10]: 25.79%; Activity [11]: 34.79%; Activity [12]: 39.98%; Activity [13]: 35.56%; EC50 (HepG2 [14]): 60.5 to 93.4 µM; Activity [15]: Dose-dependent effect
O=c1nc(SCc2cc(F)cc(C(F)(F)F)c2)nc(SCc2ccc(Cl)cc2)[nH]1	inactive	inactive	
O=c1nc(SCc2ccc3nonc3c2)nc(SCc2ccccc2F)[nH]1	inactive	inactive	
O=c1nc(SCc2cc(F)cc(C(F)(F)F)c2)nc(SCc2cccc(Cl)c2)[nH]1			Activity [2]: 91.8%; Activity [3]: 0%; Activity [4]: 0%; Activity [5]: 0%
NC(=O)c1cccc(CSc2nc(SCc3cccc(Cl)c3)[nH]c(=O)n2)c1	inactive	inactive	
CC(C(=O)O)c1ccc(CSc2nc(SCc3ccccc3F)[nH]c(=O)n2)cc1 (centres undefined)	inactive	inactive	
CC(C)c1ccc(CSc2nc(SCc3ccc(Cl)cc3)[nH]c(=O)n2)cc1	inactive	inactive	
O=C(O)c1cccc(CSc2nc(SCc3ccccc3F)[nH]c(=O)n2)c1	inactive	inactive	
